Measurements as given in PMC8103808 (Journal of medicinal chemistry, 2020).
Entries after “also recorded” stand apart in the source; their conditions may differ.

Experiments:
[1] = molecular target: T1, PDIA1 (Homo sapiens, UniProt P07237); test: Glutathione competition in PDI reductase assay; format: biochemical; settings: 5 mM GSH
[2] = molecular target: PDI H256A mutant (Homo sapiens, UniProt P07237, H256A); test: PDI reductase assay with H256A mutant; format: biochemical; settings: Histidine 256 in b′ domain mutated to alanine
PDI H256A mutant, sequence (P07237 18-508 H256A): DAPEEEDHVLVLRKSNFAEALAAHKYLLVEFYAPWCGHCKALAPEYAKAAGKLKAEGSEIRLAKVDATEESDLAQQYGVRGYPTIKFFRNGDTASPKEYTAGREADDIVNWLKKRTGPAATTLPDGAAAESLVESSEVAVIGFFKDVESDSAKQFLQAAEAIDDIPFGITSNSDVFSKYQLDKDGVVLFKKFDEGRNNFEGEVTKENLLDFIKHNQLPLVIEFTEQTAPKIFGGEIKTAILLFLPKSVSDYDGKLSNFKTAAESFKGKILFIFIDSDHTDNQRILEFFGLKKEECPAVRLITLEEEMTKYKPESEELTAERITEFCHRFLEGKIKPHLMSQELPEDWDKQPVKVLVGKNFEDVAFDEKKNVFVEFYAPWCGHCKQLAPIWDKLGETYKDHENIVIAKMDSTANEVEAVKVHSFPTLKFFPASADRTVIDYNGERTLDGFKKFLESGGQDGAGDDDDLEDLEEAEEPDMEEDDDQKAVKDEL
Procedure, shortened: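 H256A PDI was made by site-directed mutagenesis, expressed in BL21(DE3) and purified like wild type. Enzyme (0.4 μM or 50 nM) was preincubated with test compound for 1 h at 37 °C in 100 mM sodium phosphate, 2 mM EDTA, 8 μM DTT, pH 7.0. DTT (500 μM; 125 μM for 50 nM enzyme) and 130 μM bovine insulin were added, and reduction proceeded at room temperature. Insulin B-chain aggregation was read at 620 nm, and activity calculated from ΔOD over 60 min (180 min for 50 nM).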

[3] = molecular target: T2, PDIA2 (Homo sapiens, UniProt Q13087); test: PDI reductase assay with PDIA2; format: biochemical
T2 sequence (Q13087 22-525): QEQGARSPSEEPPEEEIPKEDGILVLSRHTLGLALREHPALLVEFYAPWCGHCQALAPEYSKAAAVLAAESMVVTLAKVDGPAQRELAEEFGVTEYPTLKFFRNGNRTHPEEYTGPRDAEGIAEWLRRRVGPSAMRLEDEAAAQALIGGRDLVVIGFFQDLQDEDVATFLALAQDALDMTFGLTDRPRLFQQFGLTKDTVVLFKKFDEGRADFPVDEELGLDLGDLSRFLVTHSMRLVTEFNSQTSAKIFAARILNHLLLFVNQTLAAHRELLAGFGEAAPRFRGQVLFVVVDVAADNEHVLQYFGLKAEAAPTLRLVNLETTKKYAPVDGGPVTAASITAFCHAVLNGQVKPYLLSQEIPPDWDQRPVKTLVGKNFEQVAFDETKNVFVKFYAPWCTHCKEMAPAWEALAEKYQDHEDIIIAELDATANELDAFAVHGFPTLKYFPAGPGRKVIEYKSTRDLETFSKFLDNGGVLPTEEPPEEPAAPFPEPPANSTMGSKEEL

[4] = molecular target: T3, PDI (Homo sapiens, UniProt P07237); test: Thermal shift assay; format: binding; settings: oxidized PDI; 100 μM compound
T3 sequence (P07237 18-508): as the sequence (P07237 18-508 H256A) above, with A239H counted along it

[5] = molecular target: T3, PDI; test: Reversibility; format: biochemical; settings: for PDI activity recovery after 100-fold dilution: 50 μM compound with 40 μM PDI, 3 h at room temperature; for PDI activity recovery after dilution: compound concentrations 10 times that of the protein
[6] = molecular target: PDI b′ domain (Homo sapiens, UniProt P07237); test: ANS spectral scan; format: binding; settings: 5 μM PDI, 100 μM compound
PDI b′ domain, sequence (P07237 18-508): as the sequence (P07237 18-508 H256A) above, with A239H counted along it
Procedure, shortened: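 Recombinant N-terminally His-tagged human PDI, expressed in E. coli BL21(DE3) and Ni-NTA purified, at 5 μM with 100 μM test compound or matching DMSO in TBS for 1 h at 37 °C. ANS then added and incubated 20 min at 25 °C in the dark. Fluorescence spectrum recorded at Ex 370 nm, Em 400–700 nm.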

[7] = molecular target: T3, PDI; test: Protein mass spectrometry; format: binding; settings: 10 μM PDI, 100 μM DTT, 100 μM compound
Procedure, shortened: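 Recombinant human PDI (10 μM) was incubated with 100 μM test compound and 100 μM DTT for 30 min before injection for Q-TOF intact-protein mass spectrometry to detect covalent adducts.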

[8] = tested on: U−118 MG cells; test: Colony formation assay with or without BSO pretreatment; format: cell-based, human; settings: BSO pretreatment 24 h
Procedure, shortened: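 U-118 MG cells grown in RPMI-1640 with 10% FBS were seeded at 600 cells/well and allowed to attach. Serial dilutions of buthionine sulfoximine were added 24 h later, with pretreatment overnight (24 h per legend), then serial dilutions of test compound. Cells were cultured 10–14 days until colonies formed, stained 1 h with crystal violet/formaldehyde/methanol, washed with water and imaged.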

[9] = molecular target: T3, PDI; test: kinact/KI determination in PDI reductase assay with reduced PDI; format: biochemical
[10] = molecular target: T1, PDIA1; test: PDI reductase assay; format: biochemical
[11] = tested on: U−87 MG cells; test: MTT growth inhibition assay in U-87 MG cells; format: cell-based; settings: Homo sapiens, read-out: MTT (% inhibition at 30 μM)
Procedure, shortened: (§1)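 Cells were grown at 37 °C, 5% CO₂ in 10% FBS medium: DMEM for U-87 MG, RPMI-1640 for A-172. Duplicate wells of 3000–5000 cells were attached overnight, then exposed to 30 μM test compound for 72 h. MTT (3 mg/mL) was added for 4 h at 37 °C and formazan dissolved in DMSO before reading A570. Inhibition (%) = [1−(At−Ab)/(Ac−Ab)]×100.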

[12] = molecular target: T3, PDI; test: Gel-based competition with fluorescent probe PACMA57; format: binding; settings: 100 μM compound
[13] = molecular target: T4, PDIA3 (Homo sapiens, UniProt P30101); test: PDI reductase assay with PDIA3; format: biochemical
T4 sequence (P30101 25-505): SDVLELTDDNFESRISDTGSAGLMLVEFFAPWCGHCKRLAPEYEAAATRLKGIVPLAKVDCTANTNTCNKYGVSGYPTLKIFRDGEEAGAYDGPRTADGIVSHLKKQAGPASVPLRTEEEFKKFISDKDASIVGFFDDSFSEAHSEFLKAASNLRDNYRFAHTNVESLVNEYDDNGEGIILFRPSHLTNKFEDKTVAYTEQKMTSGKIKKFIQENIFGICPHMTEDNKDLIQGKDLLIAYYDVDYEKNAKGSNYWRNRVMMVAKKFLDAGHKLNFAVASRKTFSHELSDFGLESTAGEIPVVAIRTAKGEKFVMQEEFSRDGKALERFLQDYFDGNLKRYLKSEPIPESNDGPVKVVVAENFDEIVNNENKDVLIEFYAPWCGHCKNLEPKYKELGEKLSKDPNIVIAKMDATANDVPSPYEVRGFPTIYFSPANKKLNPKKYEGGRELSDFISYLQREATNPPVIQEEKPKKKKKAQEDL

[14] = tested on: U−87 MG cells; test: Bromouridine nascent RNA sequencing; format: cell-based, human; settings: 20 μM, 4 h; GSEA
[15] = molecular target: serum albumin (Bos taurus, UniProt P02769); test: Gel-based binding in cell-free medium with fetal bovine serum; settings: cell-free medium supplemented with fetal bovine serum
serum albumin, sequence (P02769 25-607): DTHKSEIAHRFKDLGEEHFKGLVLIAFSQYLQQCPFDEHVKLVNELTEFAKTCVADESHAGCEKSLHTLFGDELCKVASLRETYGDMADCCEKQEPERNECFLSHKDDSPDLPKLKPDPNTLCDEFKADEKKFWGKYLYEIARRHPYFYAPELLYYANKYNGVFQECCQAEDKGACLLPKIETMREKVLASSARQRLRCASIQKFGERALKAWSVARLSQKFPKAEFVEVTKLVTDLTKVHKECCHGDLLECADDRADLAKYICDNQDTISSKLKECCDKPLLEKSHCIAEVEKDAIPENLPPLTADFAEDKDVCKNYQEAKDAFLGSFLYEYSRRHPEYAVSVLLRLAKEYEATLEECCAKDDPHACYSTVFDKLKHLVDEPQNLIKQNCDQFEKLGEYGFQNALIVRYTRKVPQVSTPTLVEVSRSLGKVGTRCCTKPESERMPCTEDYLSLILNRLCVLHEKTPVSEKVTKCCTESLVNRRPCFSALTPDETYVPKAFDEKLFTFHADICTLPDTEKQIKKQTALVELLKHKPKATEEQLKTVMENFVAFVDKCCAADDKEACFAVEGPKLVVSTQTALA
Procedure, shortened: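 Cell-free DMEM, with 10% FBS added, was incubated overnight at 37 °C with 20 μM BODIPY-labelled test compound. Binding to serum albumin was assessed by in-gel imaging of the labelled protein.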

[16] = tested on: A-172 cells; test: MTT growth inhibition assay in A-172 cells; format: cell-based; settings: Homo sapiens, A 172, read-out: MTT (% inhibition at 30 μM)
Procedure, shortened: as §1

[17] = molecular target: T1, PDIA1; test: Gel-based binding assay with recombinant PDIA1; settings: recombinant protein
Procedure, shortened: (§2)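 Each protein at 3.5 µM in CelLytic M buffer was incubated with BODIPY-labelled test compound overnight at room temperature. PDIA1 and PDIA2 are recombinant human; PDIA1 is His-tagged and expressed in E. coli BL21(DE3). Samples were boiled in Laemmli or non-reducing sample buffer, resolved on 10% polyacrylamide gels, and imaged immediately for labelled protein.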

[18] = molecular target: T2, PDIA2; test: Gel-based binding assay with recombinant PDIA2; settings: recombinant protein
Procedure, shortened: as §2

[19] = molecular target: T4, PDIA3; test: Gel-based binding assay with recombinant PDIA3; settings: recombinant protein
Procedure, shortened: as §2

[20] = molecular target: BSA (Bos taurus, UniProt P02769); test: Gel-based binding assay with BSA; parameters: species or system bovine
BSA, sequence (P02769 25-607): as above
Procedure, shortened: as §2

T1 sequence (P07237 18-508): as the sequence (P07237 18-508 H256A) above, with A239H counted along it

`O=c1c(O[C@@H]2O[C@H](CO)[C@@H](O)[C@H](O)[C@H]2O)c(-c2ccc(O)c(O)c2)oc2cc(O)cc(O)c12` [isoquercetin, reference compound] was tested, and the “PDI inhibition in the presence of competing glutathione” value (from here on “PDI inhibition in the presence”) [1] was “remained active”.
With `Oc1c(C(Nc2ccccn2)c2ccc(Cl)cc2)ccc2cccnc12` (stereo not drawn) [CD343] the “activity against H256A mutant PDI” value [2] was “retained their activity”, the “inhibition of PDIA2 activity” value [3] was “inhibited activity of PDIA2” and the “stabilization of PDI to thermal degradation” value (“stabilization of PDI” for short) [4] was “did not stabilize PDI to thermal degradation”. For the same compound, the “PDI activity recovery after 100-fold dilution” value [5] was “did not maintain the characteristics of the high concentration of inhibitor after dilution”, the “PDI activity recovery after dilution” value [5] was “too active at this ratio” and the “competition with ANS fluorescence” value [6] was “did not lower the fluorescence of ANS”.
`Oc1c(C(c2ccc(F)cc2)N2CCNCC2)ccc2cncnc12` (stereo not drawn) [5d, 7-((4-Fluorophenyl)(piperazin-1-yl)methyl)quinazolin-8-ol] was tested, and the “covalent binding to PDI by mass spectrometry” value (shortened to “covalent binding to PDI”) [7] was “bound to PDI”, the “PDI inhibition in the presence” value [1] was “maintained potency” and the “potency in colony formation assay, dependence on BSO” value [8] was “more sensitive to BSO addition”.
`COC(=O)C1(C)c2[nH]c3ccccc3c2CCN1C(=O)CCl` (stereo not drawn) [16F16] was tested, and the kinact/KI [9] was 170 M⁻¹ s⁻¹.
In the case of `Oc1cc2c(cc1C(c1ccc(F)cc1)N1CCCCC1)CCC2` (stereo not drawn) [6f, 6-((4-Fluorophenyl)(piperidin-1-yl)methyl)-2,3-dihydro-1H-inden-5-ol], the “PDI inhibition in the PDI reductase assay (in words)” value [10] is reported as “completely lost activity”, the inhibition at 30 µM [11] is reported as 13% and the “covalent binding to PDI” value [7] is reported as “did not demonstrate covalent binding to PDI”. For the same compound, the “competition with PACMA57 for binding to PDI” value [12] was “did not compete with PACMA57”.
`COc1ccc(C(c2cc3c(cc2O)OCO3)N2CCOCC2)cc1OC` (stereo not drawn) [AS15] was tested, and the kinact/KI [9] was 2600 M⁻¹ s⁻¹, the “activity against H256A mutant PDI” value [2] was “retained their activity” and the “inhibition of PDIA2 activity” value [3] was “inhibited activity of PDIA2”. The “inhibition of PDIA3 activity” value [13] was “could also inhibit PDIA3 activity”, the “stabilization of PDI” value [4] was “did not stabilize PDI to thermal degradation” and the “PDI activity recovery after 100-fold dilution” value [5] was “did not maintain the characteristics of the high concentration of inhibitor after dilution”. For the same compound, the “PDI activity recovery after dilution” value [5] was “behave like the expected irreversible inhibitor” and the “competition with ANS fluorescence” value [6] was “did not lower the fluorescence of ANS”.
With `Oc1c(C(c2ccncc2)N2CCCCC2)ccc2ccoc12` (stereo not drawn) [5p, 6-(Piperidin-1-yl(pyridin-4-yl)methyl)benzofuran-7-ol] the inhibition at 30 µM [11] was 1% and the “effect on transcription (gene set enrichment)” value [14] was “upregulates transcription of genes involved in the unfolded protein response”.
`CN(C)c1ccc(C(Nc2ncccn2)c2cc3c(cc2O)OCO3)cc1` (stereo not drawn) [compound 14, 6-((4-(Dimethylamino)phenyl)(pyrimidin-2-ylamino)methyl)benzo[d][1,3]dioxol-5-ol] was tested, and the “PDI inhibition in the presence” value [1] was “maintained potency”.
With `CC1=CC(C)=[N+]2C1=C(c1ccc(NC(=O)c3ccc(C(c4cc5c(cc4O)OCO5)N4CCCCC4)cc3)cc1)c1c(C)cc(C)n1[B-]2(F)F` (stereo not drawn) [compound 15, N-(4-(5,5-Difluoro-1,3,7,9-tetramethyl-5H-4λ^4,5λ^4-dipyrrolo[1,2-c:2’,1’-f][1,3,2]diazaborinin-10-yl)phenyl)-4-((6-hydroxybenzo[d][1,3]dioxol-5-yl)(piperidin-1-yl)methyl)benzamide] the “PDI inhibition in the PDI reductase assay (in words)” value [10] was “did not inhibit PDI activity” and the “binding to serum albumin” value [15] was “bound to serum albumin”.
In the case of `COc1cccc(C(c2cc3c(cc2O)OCO3)N2CCOCC2)c1OC` (stereo not drawn) [6a, 6-((2,3-Dimethoxyphenyl)(morpholino)methyl)benzo[d][1,3]dioxol-5-ol], the “covalent binding to PDI” value [7] is reported as “bound reduced PDI at three sites” and the “PDI activity recovery after dilution” value [5] is reported as “too active at this ratio”.
In the case of `C#CC(=O)N(c1ccc(OC)cc1OC)C(C(=O)NCC(=O)OCC)c1cccs1` (stereo not drawn) [PACMA31, reference compound], the kinact/KI [9] is reported as 200 M⁻¹ s⁻¹ and the “stabilization of PDI” value [4] is reported as “did not stabilize PDI to thermal degradation”.
`Oc1cc2c(cc1C(c1ccccc1)N1CCCCC1)OCO2` (stereo not drawn) [6b, 6-(phenyl(piperidin-1-yl)methyl)benzo[d][1,3]dioxol-5-ol] was tested, and the inhibition at 30 µM [16] was 17%.
For `N#Cc1cccc(/C=C/C(=O)c2ccc(O)cc2)c1` [BAP2, reference compound], the “PDI inhibition in the presence” value [1] was “remained active”.
In the case of `Oc1c(C(c2ccc(F)cc2)N2CCN(C(c3ccc(F)cc3)c3ccc4cncnc4c3O)CC2)ccc2cncnc12` (stereo not drawn) [5d dimer], the “covalent binding to PDI” value [7] is reported as “bound to PDI”, the “PDI inhibition in the presence” value [1] is reported as “less sensitive to glutathione competition than the monomer” and the “potency in colony formation assay, dependence on BSO” value [8] is reported as “more potent and its potency was not dependent on BSO addition”.
For `CC1=CC(C)=[N+]2C1=C(c1ccc(C(=O)NCCNC(=O)c3ccc(C(c4cc5c(cc4O)OCO5)N4CCCCC4)cc3)cc1)c1c(C)cc(C)n1[B-]2(F)F` (stereo not drawn) [compound 16], the “binding to serum albumin” value [15] was “bound to serum albumin”, the “binding to PDIA1” value [17] was “covalently binds; also recorded: bound” and the “binding to PDIA2” value [18] was “bound”. The “binding to PDIA3” value [19] was “bound” and the “binding to BSA” value [20] was “bound”.
